Assay results of several laboratories.
Compare with care: the assays were run in different laboratories.
Organism: Pseudomonas aeruginosa
Observed: microbial growth

Compound | assay | test system | conditions | MIC
CN(Cc1ccc2cc3c(c(O)c2c1)C(=O)C1=C(O)[C@]2(O)C(=O)C(C(N)=O)=C(O)[C@@H](N(C)C)[C@@H]2C[C@@H]1C3)c1ccccc1 | broth dilution | ATCC27853 | – | 32 µg/mL
CC(C)Oc1c(NC(=O)c2ccc(NC(=O)[C@H](CC(N)=O)NC(=O)c3ccc(NC(=O)c4ccc(NC(N)=O)cc4)cc3)cc2)ccc(C(=O)Nc2ccc(C(=O)O)cc2)c1O | – | PA14 | – | > 64 µg/mL
O=C(Nc1ccc2c(c1)OC(F)(F)O2)Nc1ccc(Cl)c(C(F)(F)F)c1 | – | DSM19882 | – | > 100 µM
CCCCCCC/C=C/C(=O)N1C(=O)/C(=C(\O)CCCC)C(=O)C1CC(C)C (stereo not shown) | – | PA01 | – | > 200 µg/mL
Clc1ccc(NCc2ccc(Oc3ccccn3)cc2)cc1 | – | – | – | > 25 µg/mL
CC(C)Oc1c(NC(=O)c2ccc(NC(=O)[C@H](CC(N)=O)NC(=O)c3ccc(NC(=O)c4ccc([N+](=O)[O-])c5cccnc45)cc3)cc2)ccc(C(=O)Nc2ccc(C(=O)O)cc2)c1O | – | PA14 | – | > 64 µg/mL
CC1(C)SC2C(NC(=O)C(NC(=O)C3=C(O)C(Cc4ccc(O)cc4)NC3=O)c3ccccc3)C(=O)N2C1C(=O)O (stereo not shown) | – | – | – | 25 µg/mL
c1ccc(NCc2ccc(Oc3ccccn3)cc2)cc1 | – | – | – | > 25 µg/mL
O=C(Nc1ccc(S(=O)(=O)c2nccs2)cc1)c1cc(N=Nc2nccs2)ccc1O | broth dilution | – | – | 100 µg/mL
CC1=NN(CNc2c(O)c(S(=O)(=O)O)cc3ccccc23)C(=O)C1=NNn1c(-c2ccccc2)nc2ccccc2c1=O | broth dilution | – | 24 h | 41.8 µM
NC1CCCCc2c1[nH]c1ccc(Cl)c(Cl)c21 (stereo not shown) | broth dilution | PAO1 | 18 h | 256 µg/mL
CCCCCCC#Cc1cncc(-c2nnc(SCc3ccc(C#N)cc3)n2C)c1 | – | – | – | ≥ 20 µg/mL
CC1(C)S[C@@H]2[C@H](NC(=O)C(C(=O)O)c3ccccc3)C(=O)N2[C@H]1C(=O)O (stereo partly shown) | broth dilution | – | – | > 200 µM
C=CCOc1c(C)c(O)c(C(=O)/C=C/c2ccccc2)c(OC)c1C | broth dilution | ATCC27853 | – | 5000 µg/mL
CN(C)c1nc(NC(=O)CNC(C)(C)C)c(O)c2c1C[C@H]1C[C@H]3[C@H](N(C)C)C(O)=C(C(N)=O)C(=O)[C@@]3(O)C(O)=C1C2=O.Cl | broth dilution | ATCC27853 | – | > 32 µg/mL
CC(C)Oc1c(NC(=O)c2ccc(NC(=O)[C@H](CC(N)=O)NC(=O)c3cccc(-c4cccc(C#N)c4)c3)cc2)ccc(C(=O)Nc2ccc(C(=O)O)cc2)c1O | – | PA14 | – | > 64 µg/mL
Cc1ccc(C)n1-c1ccc(-c2nnc(S)s2)cc1 | broth dilution | ATCC10145 | 18 h | 2 µg/mL
O=C(CCCCCCCCCC[P+](c1ccccc1)(c1ccccc1)c1ccccc1)Nc1ccc(O)c(O)c1.[Br-] | broth dilution | ATCC27853 | 18 h | > 32 µg/mL
COc1c(C)c(O)c(C)c(O)c1C(=O)/C=C/c1ccccc1 | broth dilution | ATCC27853 | – | 1250 µg/mL

Compound | assay | test system | conditions | MIC
CC(=O)Nc1ccc(C(=O)Nc2ccc(C(=O)N[C@@H](CC(N)=O)C(=O)Nc3ccc(C(=O)Nc4ccc(C(=O)Nc5ccc(C(=O)O)cc5)c(O)c4OC(C)C)cc3)cc2)cc1 | – | PA14 | – | > 64 µg/mL
O=c1cc(-c2ccccc2)oc2cc(O)cc(O)c12 | broth dilution | PAO1 | – | 128 µg/mL
Cc1ncc(O)c2c1C[C@H]1C[C@H]3[C@H](N(C)C)C(O)=C(C(N)=O)C(=O)[C@@]3(O)C(O)=C1C2=O.Cl.Cl | broth dilution | ATCC27853 | – | 16 µg/mL
CC(=O)NCN1N=C(C)C(=NNn2c(-c3ccccc3)nc3ccccc3c2=O)C1=O | broth dilution | – | 24 h | 59.9 µM
Cc1cc(C)n(C(=O)c2ccc(-n3c(C)ccc3C)cc2)n1 | broth dilution | ATCC10145 | 18 h | 250 µg/mL
O=c1cc(-c2ccccc2)oc2cc(O)c(O)c(O)c12 | broth dilution | PAO1 | – | 256 µg/mL
Cc1ccc2nc(-c3ccc(Cl)cc3)n(Cc3ccccc3)c2c1 | broth dilution | ATCC27853 | – | 64 µg/mL
CN(C)[C@@H]1C(O)=C(C(N)=O)C(=O)[C@@]2(O)C(O)=C3C(=O)c4c(O)cnc(-c5ccccc5)c4C[C@H]3C[C@@H]12.Cl.Cl | broth dilution | ATCC27853 | – | > 32 µg/mL
CCN1CCN(C(=O)N[C@@H](C(=O)N[C@@H]2C(=O)N3[C@@H]2SC(C)(C)[C@@H]3C(=O)O)c2ccccc2)C(=O)C1=O | – | – | – | 12.5 µg/mL
Cc1cc(C#N)ccc1C(=O)Nc1ccc(C(=O)N[C@@H](CC(N)=O)C(=O)Nc2ccc(C(=O)Nc3ccc(C(=O)Nc4ccc(C(=O)O)cc4)c(O)c3OC(C)C)cc2)cc1 | – | PA14 | – | 8 µg/mL
CN(C)[C@@H]1C(O)=C(C(N)=O)C(=O)[C@@]2(O)C(O)=C3C(=O)c4c(O)cnc(Cl)c4C[C@H]3C[C@@H]12.Cl | broth dilution | ATCC27853 | – | > 32 µg/mL
CCCCCCC/C=C/C(=O)N1C(=O)/C(=C(/C)O)C(=O)C1CCCCN (stereo not shown) | – | PA01 | – | > 200 µg/mL
CC(C)Oc1c(NC(=O)c2ccc(NC(=O)[C@H](CC(N)=O)NC(=O)c3ccc(NC(=O)c4ccc(C5(C(F)(F)F)N=N5)cc4)cc3)cc2)ccc(C(=O)Nc2ccc(C(=O)O)cc2)c1O | – | PA14 | – | > 64 µg/mL
CN(C)Cc1ccc2cc3c(c(O)c2c1)C(=O)C1=C(O)[C@]2(O)C(=O)C(C(N)=O)=C(O)[C@@H](N(C)C)[C@@H]2C[C@@H]1C3 | broth dilution | ATCC27853 | – | 32 µg/mL
Cc1ccc(C)n1-c1ccc(-c2nnc(-c3cccc([N+](=O)[O-])c3)[nH]2)cc1 | broth dilution | ATCC10145 | 18 h | 250 µg/mL
COc1c(C)c(OC(=O)c2ccccc2)c(C)c(O)c1C(=O)/C=C/c1ccccc1 | broth dilution | ATCC27853 | – | 5000 µg/mL
CC(C)Oc1c(NC(=O)c2ccc(NC(=O)[C@H](CC(N)=O)NC(=O)c3ccc(NC(=O)c4ccc(C#N)c(Cl)c4)cc3)cc2)ccc(C(=O)Nc2ccc(C(=O)O)cc2)c1O | – | PA14 | – | > 64 µg/mL
Clc1ccc(-c2nc3ccccc3n2Cc2ccccc2)cc1Cl | broth dilution | ATCC27853 | – | 256 µg/mL
